# Non-standard residues stand in square brackets, D forms with d. Residues, ends and D or L forms follow the SMILES beside them. Tpi = O=C(O)[C@@H]1Cc2c([nH]c3ccccc23)CN1
# Tested on: Mus musculus
# Assay: Analgesic activity in ICR mouse assessed as increase in pain threshold at 0.15 mmol/kg, po after 30 mins by tail flick method (reference value: 5.03 +/- 10.26 %)
# Assay type: functional
row,Compound,Activity [%]
1,CC[C@H](C)[C@H](NC(=O)[C@@H]1Cc2c([nH]c3ccccc23)CN1)C(=O)N[C@@H](Cc1ccccc1)C(=O)N[C@@H](Cc1c[nH]c2ccccc12)C(=O)O (H-[Tpi]IFW-OH),33.01
2,C[C@H](NC(=O)[C@@H]1Cc2c([nH]c3ccccc23)CN1)C(=O)N[C@@H](Cc1ccccc1)C(=O)N[C@@H](Cc1c[nH]c2ccccc12)C(=O)O (H-[Tpi]AFW-OH),37.58
3,NCCCC[C@H](N)C(=O)N[C@@H](Cc1ccccc1)C(=O)N[C@@H](Cc1c[nH]c2ccccc12)C(=O)O (H-Lys-Phe-Trp-OH),20.16
4,O=C(O)[C@H](Cc1c[nH]c2ccccc12)NC(=O)[C@H](Cc1ccccc1)NC(=O)[C@H](Cc1ccccc1)NC(=O)[C@@H]1Cc2c([nH]c3ccccc23)CN1 (H-[Tpi]FFW-OH),31.34
5,CC(=O)Oc1ccccc1C(=O)O [ASPIRIN],32.85

# Tested on: Mus musculus
# Assay: Analgesic activity in ICR mouse assessed as increase in pain threshold at 0.15 mmol/kg, po after 60 mins by tail flick method (reference value: 7.45 +/- 8.03 %)
# Assay type: functional
row,Compound,Activity [%]
1,CC[C@H](C)[C@H](NC(=O)[C@@H]1Cc2c([nH]c3ccccc23)CN1)C(=O)N[C@@H](Cc1ccccc1)C(=O)N[C@@H](Cc1c[nH]c2ccccc12)C(=O)O (H-[Tpi]IFW-OH),38.01
2,C[C@H](NC(=O)[C@@H]1Cc2c([nH]c3ccccc23)CN1)C(=O)N[C@@H](Cc1ccccc1)C(=O)N[C@@H](Cc1c[nH]c2ccccc12)C(=O)O (H-[Tpi]AFW-OH),48.23
3,NCCCC[C@H](N)C(=O)N[C@@H](Cc1ccccc1)C(=O)N[C@@H](Cc1c[nH]c2ccccc12)C(=O)O (H-Lys-Phe-Trp-OH),25.43
4,O=C(O)[C@H](Cc1c[nH]c2ccccc12)NC(=O)[C@H](Cc1ccccc1)NC(=O)[C@H](Cc1ccccc1)NC(=O)[C@@H]1Cc2c([nH]c3ccccc23)CN1 (H-[Tpi]FFW-OH),37.2
5,CC(=O)Oc1ccccc1C(=O)O [ASPIRIN],38.45

# Tested on: Mus musculus
# Assay: Analgesic activity in ICR mouse assessed as increase in pain threshold at 0.15 mmol/kg, po after 90 mins by tail flick method (reference value: 7.53 +/- 11.54 %)
# Assay type: functional
row,Compound,Activity [%]
1,CC[C@H](C)[C@H](NC(=O)[C@@H]1Cc2c([nH]c3ccccc23)CN1)C(=O)N[C@@H](Cc1ccccc1)C(=O)N[C@@H](Cc1c[nH]c2ccccc12)C(=O)O (H-[Tpi]IFW-OH),41.23
2,C[C@H](NC(=O)[C@@H]1Cc2c([nH]c3ccccc23)CN1)C(=O)N[C@@H](Cc1ccccc1)C(=O)N[C@@H](Cc1c[nH]c2ccccc12)C(=O)O (H-[Tpi]AFW-OH),46.48
3,NCCCC[C@H](N)C(=O)N[C@@H](Cc1ccccc1)C(=O)N[C@@H](Cc1c[nH]c2ccccc12)C(=O)O (H-Lys-Phe-Trp-OH),23.47
4,O=C(O)[C@H](Cc1c[nH]c2ccccc12)NC(=O)[C@H](Cc1ccccc1)NC(=O)[C@H](Cc1ccccc1)NC(=O)[C@@H]1Cc2c([nH]c3ccccc23)CN1 (H-[Tpi]FFW-OH),40.56
5,CC(=O)Oc1ccccc1C(=O)O [ASPIRIN],41.23

# Tested on: Mus musculus
# Assay: Analgesic activity in ICR mouse assessed as increase in pain threshold at 0.15 mmol/kg, po after 120 mins by tail flick method (reference value: 8.09 +/- 13.28 %)
# Assay type: functional
row,Compound,Activity [%]
1,CC[C@H](C)[C@H](NC(=O)[C@@H]1Cc2c([nH]c3ccccc23)CN1)C(=O)N[C@@H](Cc1ccccc1)C(=O)N[C@@H](Cc1c[nH]c2ccccc12)C(=O)O (H-[Tpi]IFW-OH),27.32
2,C[C@H](NC(=O)[C@@H]1Cc2c([nH]c3ccccc23)CN1)C(=O)N[C@@H](Cc1ccccc1)C(=O)N[C@@H](Cc1c[nH]c2ccccc12)C(=O)O (H-[Tpi]AFW-OH),42.03
3,NCCCC[C@H](N)C(=O)N[C@@H](Cc1ccccc1)C(=O)N[C@@H](Cc1c[nH]c2ccccc12)C(=O)O (H-Lys-Phe-Trp-OH),20.14
4,O=C(O)[C@H](Cc1c[nH]c2ccccc12)NC(=O)[C@H](Cc1ccccc1)NC(=O)[C@H](Cc1ccccc1)NC(=O)[C@@H]1Cc2c([nH]c3ccccc23)CN1 (H-[Tpi]FFW-OH),45.46
5,CC(=O)Oc1ccccc1C(=O)O [ASPIRIN],33.24

# Tested on: Mus musculus
# Assay: Analgesic activity in ICR mouse assessed as increase in pain threshold at 0.15 mmol/kg, po after 150 mins by tail flick method (reference value: 9.02 +/- 12.19 %)
# Assay type: functional
row,Compound,Activity [%]
1,CC[C@H](C)[C@H](NC(=O)[C@@H]1Cc2c([nH]c3ccccc23)CN1)C(=O)N[C@@H](Cc1ccccc1)C(=O)N[C@@H](Cc1c[nH]c2ccccc12)C(=O)O (H-[Tpi]IFW-OH),15.25
2,C[C@H](NC(=O)[C@@H]1Cc2c([nH]c3ccccc23)CN1)C(=O)N[C@@H](Cc1ccccc1)C(=O)N[C@@H](Cc1c[nH]c2ccccc12)C(=O)O (H-[Tpi]AFW-OH),28.79
3,NCCCC[C@H](N)C(=O)N[C@@H](Cc1ccccc1)C(=O)N[C@@H](Cc1c[nH]c2ccccc12)C(=O)O (H-Lys-Phe-Trp-OH),11.23
4,O=C(O)[C@H](Cc1c[nH]c2ccccc12)NC(=O)[C@H](Cc1ccccc1)NC(=O)[C@H](Cc1ccccc1)NC(=O)[C@@H]1Cc2c([nH]c3ccccc23)CN1 (H-[Tpi]FFW-OH),21.12
5,CC(=O)Oc1ccccc1C(=O)O [ASPIRIN],30.41

# Tested on: Mus musculus
# Assay: Analgesic activity in ICR mouse assessed as increase in pain threshold at 0.15 mmol/kg, po after 180 mins by tail flick method (reference value: 8.75 +/- 9.73 %)
# Assay type: functional
row,Compound,Activity [%]
1,CC[C@H](C)[C@H](NC(=O)[C@@H]1Cc2c([nH]c3ccccc23)CN1)C(=O)N[C@@H](Cc1ccccc1)C(=O)N[C@@H](Cc1c[nH]c2ccccc12)C(=O)O (H-[Tpi]IFW-OH),16.13
2,C[C@H](NC(=O)[C@@H]1Cc2c([nH]c3ccccc23)CN1)C(=O)N[C@@H](Cc1ccccc1)C(=O)N[C@@H](Cc1c[nH]c2ccccc12)C(=O)O (H-[Tpi]AFW-OH),19.22
3,NCCCC[C@H](N)C(=O)N[C@@H](Cc1ccccc1)C(=O)N[C@@H](Cc1c[nH]c2ccccc12)C(=O)O (H-Lys-Phe-Trp-OH),8.41
4,O=C(O)[C@H](Cc1c[nH]c2ccccc12)NC(=O)[C@H](Cc1ccccc1)NC(=O)[C@H](Cc1ccccc1)NC(=O)[C@@H]1Cc2c([nH]c3ccccc23)CN1 (H-[Tpi]FFW-OH),15.32
5,CC(=O)Oc1ccccc1C(=O)O [ASPIRIN],21.72

# Tested on: Mus musculus
# Assay: Antiinflammatory activity in ICR mouse assessed as inhibition of xylene-induced ear edema at 0.10 mmol/kg, po administered 30 mins before xylene challenge measured after 2 hrs relative to control
# Assay type: functional
# Outline: (§1)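 Male ICR mice (20 ± 2 g), randomised to test, vehicle (CMC) and aspirin (10 mg/kg oral) groups. Test agents given orally as CMC suspension. After 30 min, 0.03 mL xylene applied to both faces of the right ear, left ear as control. At 2 h mice were killed and 7 mm ear punches weighed. Edema is the right-minus-left weight, and inhibition is taken against vehicle.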
row,Compound,inhibition in vivo at 100 µmol/kg [%]
1,C[C@H](NC(=O)[C@@H]1Cc2c([nH]c3ccccc23)CN1)C(=O)N[C@@H](Cc1ccccc1)C(=O)N[C@@H](Cc1c[nH]c2ccccc12)C(=O)O (H-[Tpi]AFW-OH),44.8

# Tested on: Mus musculus
# Assay: Antiinflammatory activity in ICR mouse assessed as inhibition of xylene-induced ear edema at 0.05 mmol/kg, po administered 30 mins before xylene challenge measured after 2 hrs relative to control
# Assay type: functional
# Outline: as §1
row,Compound,inhibition in vivo at 50 µmol/kg [%]
1,C[C@H](NC(=O)[C@@H]1Cc2c([nH]c3ccccc23)CN1)C(=O)N[C@@H](Cc1ccccc1)C(=O)N[C@@H](Cc1c[nH]c2ccccc12)C(=O)O (H-[Tpi]AFW-OH),32.6

# Tested on: Mus musculus
# Assay: Antiinflammatory activity in ICR mouse assessed as inhibition of xylene-induced ear edema at 0.15 mmol/kg, po administered 30 mins before xylene challenge measured after 2 hrs relative to control
# Assay type: functional
# Outline: as §1
row,Compound,inhibition in vivo at 150 µmol/kg [%]
1,CC[C@H](C)[C@H](NC(=O)[C@@H]1Cc2c([nH]c3ccccc23)CN1)C(=O)N[C@@H](Cc1ccccc1)C(=O)N[C@@H](Cc1c[nH]c2ccccc12)C(=O)O (H-[Tpi]IFW-OH),56.4
2,C[C@H](NC(=O)[C@@H]1Cc2c([nH]c3ccccc23)CN1)C(=O)N[C@@H](Cc1ccccc1)C(=O)N[C@@H](Cc1c[nH]c2ccccc12)C(=O)O (H-[Tpi]AFW-OH),52.7
3,O=C(O)[C@H](Cc1c[nH]c2ccccc12)NC(=O)[C@H](Cc1ccccc1)NC(=O)[C@H](Cc1ccccc1)NC(=O)[C@@H]1Cc2c([nH]c3ccccc23)CN1 (H-[Tpi]FFW-OH),48.2

# Tested on: Mus musculus
# Assay: Antiinflammatory activity in po dosed ICR mouse assessed as inhibition of xylene-induced ear edema administered 30 mins before xylene challenge measured after 2 hrs
# Assay type: functional, organism-based
# Outline: as §1
row,Compound,inhibition
1,C[C@H](NC(=O)[C@@H]1Cc2c([nH]c3ccccc23)CN1)C(=O)N[C@@H](Cc1ccccc1)C(=O)N[C@@H](Cc1c[nH]c2ccccc12)C(=O)O (H-[Tpi]AFW-OH),Dose-dependent effect

# Reference: ChEMBL document CHEMBL1781989, “Novel β-carboline-tripeptide conjugates attenuate mesenteric ischemia/reperfusion injury in the rat” (2011)
